Data published in ChEMBL document CHEMBL1122508, “Conjugates of catecholamines. 1. N-alkyl-functionalized carboxylic acid congeners and amides related to isoproterenol” (1983).

tested on: S49; assay: In vitro biological activity against accumulation of cAMP in S49 cells as relative activity expressed as ratio of KA for isoproterenol to KA for the compound; format: functional, Mus musculus
How it was run: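 Wild-type S-49 mouse lymphoma cells resuspended at 2–2.5 × 10^6/mL in DME (13.3 g/L), 20 mM Hepes pH 7.4, 0.1% BSA. Preincubated 10 min at 37 °C without drug, then 6 min with compound; stopped on ice, pellets boiled, cAMP measured by competitive binding. K_A taken from cAMP vs log concentration; ratio uses isoproterenol K_A run at the same time. Each K_A averages ≥3 determinations, each in triplicate.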

Row | SMILES | Relative activity
1 | CC(CCCCC(=O)NC1CCCCC1)NCC(O)c1ccc(O)c(O)c1.Cl (stereo unspecified) | 0.17
2 | CC(CCCCC(=O)Nc1cccc(C(F)(F)F)c1)NCC(O)c1ccc(O)c(O)c1.Cl (stereo unspecified) | 0.98
3 | Cc1ccc(NC(=O)CCCC(C)NCC(O)c2ccc(O)c(O)c2)cc1.Cl (stereo unspecified) | 0.36
4 | Cc1ccc(N(C)C(=O)CCCCC(C)NCC(O)c2ccc(O)c(O)c2)cc1.Cl (stereo unspecified) | 73
5 | CC(CCCCCC(=O)O)NCC(O)c1ccc(O)c(O)c1 (stereo unspecified) | 0.00083
6 | Cc1ccc(NC(=O)CCCCCC(C)NCC(O)c2ccc(O)c(O)c2)cc1.Cl (stereo unspecified) | 0.11
7 | CCCCNC(=O)CCCCC(C)NCC(O)c1ccc(O)c(O)c1.Cl (stereo unspecified) | 0.25
8 | Cc1ccc(NC(=O)CCCCC(C)NCC(O)c2ccc(O)c(O)c2)cc1.Cl (stereo unspecified) | 54
9 | CCCCc1ccc(NC(=O)CCCCC(C)NCC(O)c2ccc(O)c(O)c2)cc1.Cl (stereo unspecified) | 3200
10 | CC(CCCCC(=O)Nc1ccccc1C(F)(F)F)NCC(O)c1ccc(O)c(O)c1.Cl (stereo unspecified) | 0.00025
11 | Cc1ccc(NC(=O)CCC(C)NCC(O)c2ccc(O)c(O)c2)cc1.Cl (stereo unspecified) | 0.71
12 | CC(CCC(=O)O)NCC(O)c1ccc(O)c(O)c1 (stereo unspecified) | 0.00016
13 | COc1ccc(NC(=O)CCCCC(C)NCC(O)c2ccc(O)c(O)c2)cc1.Cl (stereo unspecified) | 3.1
14 | CC(CCCC(=O)O)NCC(O)c1ccc(O)c(O)c1 (stereo unspecified) | 0.00068
15 | CC(CCCCC(=O)Nc1ccc(C(F)(F)F)cc1)NCC(O)c1ccc(O)c(O)c1.Cl (stereo unspecified) | 11000
16 | CC(CCCCC(=O)O)NCC(O)c1ccc(O)c(O)c1 (stereo unspecified) | 0.00097
